The test system of one test is NALM-6. Description: Antileukemic activity against human leukemia NALM-6 (B-lineage ALL) cell line. Format: functional, cell-based. The essentials:
(§1)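 Cells treated with compounds in 96-well plates, incubated 48 h at 37 °C; cytotoxicity read by MTT assay; IC50 values calculated by curve fitting.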

The test system of a further test is MOLT-3. In words: Antileukemic activity against human leukemia MOLT-3(T-lineage ALL) cell line. It counts as functional, cell-based. The essentials:
as §1

Each structure is given as a SMILES string.

For `COc1cc2ncnc(Nc3ccc([As](=O)(O)O)cc3)c2cc1OC`, the IC50 in the test on NALM-6 and with MOLT-3 was over 100 µM each time. For the compound `COc1cc2ncnc(Nc3ccccc3[As](=O)(O)O)c2cc1OC`, the IC50 in the test on NALM-6 turned out to be 46.6 µM; with MOLT-3, 55.6 µM. On to `CSc1nccc(Nc2ccc(/N=N/c3ccc([As](=O)(O)O)cc3)cc2)n1`, for which the 50% inhibitory concentration (IC50) in the test with NALM-6 came out at 6.1 µM; in the test on MOLT-3, 4.1 µM. For the compound `O=[As](O)(O)c1ccc(/N=N/c2ccc(Nc3[nH]cnc4ncnc3-4)cc2)cc1`, the figures for the IC50 in the test with NALM-6 and in the test with MOLT-3 were 22.5 µM and 21.6 µM, respectively. As for `COc1cc2ncnc(Nc3ccc(/N=N/c4ccc([As](=O)(O)O)cc4)cc3)c2cc1OC`, the figures for the 50% inhibitory concentration (IC50) with NALM-6 and in the test with MOLT-3 were 16.9 µM and 13.9 µM, respectively. The matching figures for `O=[As](O)(O)c1ccc(/N=N/c2ccc(Nc3nc(C(Cl)(Cl)Cl)nc4ccccc34)cc2)cc1`: 1.1 µM and 2 µM. For `CSc1nccc(Nc2ccccc2[As](=O)(O)O)n1`, in that order: 1.5 µM and 2.3 µM. The matching figures for `CSc1nccc(Nc2ccc([As](=O)(O)O)cc2)n1`: 5.6 µM and 9.1 µM. For the compound `O=[As](O)(O)c1ccc(Nc2nc(C(Cl)(Cl)Cl)nc3ccccc23)cc1`, the IC50 with NALM-6 and with MOLT-3 was over 100 µM each time. Turning to `O=[As](O)(O)c1ccccc1Nc1nc(C(Cl)(Cl)Cl)nc2ccccc12`, the IC50 with NALM-6 and in the test on MOLT-3 was over 100 µM in each case. Turning to `Nc1ccc([As](=O)(O)O)cc1` [ARSANILIC ACID], in the test on NALM-6, the 50% inhibitory concentration (IC50) was over 100 µM.

(Values after ChEMBL document CHEMBL1136574, “Organic phenyl arsonic acid compounds with potent antileukemic activity” (Bioorg Med Chem Lett, 2003).)
